According to ChEMBL document CHEMBL1134641, “Progress toward the development of a safe and effective agent for treating reentrant cardiac arrhythmias: synthesis and evaluation of ibutilide analogues with enhanced metabolic stability and diminished proarrhythmic potential” (2001):
“And” between values parts separate entries of the source, which are not always exact repeats. Equal values may be shown once.

Experiments:
Canis familiaris [1] = assay: Number of canine in which sustained ventricular tachycardia (SVT) was observed in PES-induced arrhythmias at an single intravenous dose of 2.4 uM/kg; format: functional, Canis lupus familiaris, Cardiac ventricle
How it was run: (§1)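 Male mongrel dogs (16-22 kg) with LAD ligated in two stages, studied 24 h later. Programmed electrical stimulation at baseline and 15 min after each iv dose in saline (cumulative 0.24, 0.72, 2.4 µmol/kg). Saline controls then received a single 2.4 µmol/kg iv dose. Responses scored as NI (≤15 beats), NSVT (>15 beats, ends within 30 s), SVT (>30 s, needing pacing or cardioversion) or VF. A positive response was repeated.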

Canis familiaris [2] = assay: Blood pressure measured in canine 24-h Infarction model at an cumulative intravenous dose of 0.24 uM/kg; format: functional, Canis lupus familiaris
How it was run: (§2)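 Male mongrel dogs (16-22 kg) with LAD permanently ligated in two stages; studied 24 h later. […] given IV in sequential doses to cumulative 0.24, 0.72, 2.4 µmol/kg. Saline controls (n=8) received vehicle, then a single IV 2.4 µmol/kg dose at the end. Measurements taken at baseline and 15 min after each dose. Means ± SEM, paired t-test, p ≤ 0.05.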

Canis familiaris [3] = assay: Idioventricular heart rate (IVR) measured in canine 24-h Infarction model at a single intravenous dose of 2.4 uM/kg; format: functional, Canis lupus familiaris; how it was run: as §2
Canis familiaris [4] = assay: QT interval measured in canine just after inducing atrial flutter (AFL) termination by the compound at a dose of 0.6 umol/kg; format: functional, Canis lupus familiaris, Heart
How it was run: (§3)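 Conscious, sling-restrained dogs with chronically implanted electrodes, studied after 2 weeks of recovery. Sustained AFL (>5 min) induced. Compound in saline given iv every 5 min to cumulative 0.024-12.0 µmol/kg. At AFL termination, HR, QT (paced cycle length 300 ms), AERP and VERP measured. Measurements then taken 3 min after each further dose. Significance p≤0.05 vs baseline.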

Canis familiaris [5] = assay: QT interval measured in canine just after inducing atrial flutter (AFL) termination by the compound at a dose of 4.8 uM/kg; format: functional, Canis lupus familiaris, Heart; how it was run: as §3
Canis familiaris [6] = assay: Blood pressure measured in canine 24-h Infarction model at a single intravenous dose of 2.4 uM/kg; format: functional, Canis lupus familiaris; how it was run: as §2
Canis familiaris [7] = assay: Ventricular effective refractory (VEPR) period measured in canine 24-h Infarction model at a single intravenous dose of 2.4 uM/kg; format: functional, Canis lupus familiaris, Heart
How it was run: (§4)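 Dogs 24 h after two-stage LAD ligation. Compound in saline given iv in sequential doses (cumulative 0.24, 0.72, 2.4 µmol/kg); saline controls then given a single 2.4 µmol/kg iv dose. HR, IVR, BP, QT, spontaneous arrhythmias/min, ERPs and MAPD90 measured at baseline and 15 min after each dose. Means ± SEM, paired t-test, p≤0.05.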

Canis familiaris [8] = assay: Ventricular MAPD90 measured in canine 24-h Infarction model at a single intravenous dose of 2.4 uM/kg; format: functional, Canis lupus familiaris, Heart; how it was run: as §4
Canis familiaris [9] = species on record: Canis familiaris; assay: Ventricular effective refractory period ([…]) measured in canine just after inducing atrial flutter (AFL) termination by the compound; format: functional, Canis lupus familiaris, Heart
How it was run: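 Conscious dogs, loosely restrained in a sling, with exteriorized electrode leads, studied 2 weeks after instrumentation. AFL was induced and counted as sustained if it lasted 5 min. Compound in saline given intravenously every 5 min to cumulative 0.024-12.0 µmol/kg. VERP was measured at AFL termination and 3 min after each dose. Results are means ± SEM versus baseline, p ≤ 0.05.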

Canis familiaris [10] = assay: Number of canine in which ventricular fibrillation (VF) was observed in PES-induced arrhythmias at an cumulative intravenous dose of 0.72 uM/kg; format: functional, Canis lupus familiaris, Cardiac ventricle; how it was run: as §1
Canis familiaris [11] = assay: QT interval measured in canine just after inducing atrial flutter (AFL) termination by the compound at a dose of 9.6 uM/kg; format: functional, Canis lupus familiaris, Heart; how it was run: as §3
Canis familiaris [12] = assay: QT interval measured in canine 24-h Infarction model at an cumulative intravenous dose of 2.4 uM/kg; format: functional, Canis lupus familiaris; how it was run: as §4
Canis familiaris [13] = assay: Number of canine in which arrhythmias could not be induced at an cumulative intravenous dose of 0.24 uM/kg; format: functional, Canis lupus familiaris; how it was run: as §1
Canis familiaris [14] = assay: Heart rate measured in canine 24-h Infarction model at a single intravenous dose of 2.4 uM/kg; format: functional, Canis lupus familiaris; how it was run: as §2
Canis familiaris [15] = assay: Idioventricular heart rate (IVR) measured in canine 24-h Infarction model at an cumulative intravenous dose of 0.24 uM/kg; format: functional, Canis lupus familiaris; how it was run: as §2
Canis familiaris [16] = assay: Spontaneous arrhythmias measured in canine 24-h Infarction model at a single intravenous dose of 2.4 uM/kg; format: functional, Canis lupus familiaris; how it was run: as §4
Canis familiaris [17] = assay: Atrial effective refractory period (AEPR) measured in canine 24-h Infarction model at an cumulative intravenous dose of 2.4 uM/kg; format: functional, Canis lupus familiaris, Cardiac atrium; how it was run: as §2
Canis familiaris [18] = assay: Spontaneous arrhythmias measured in canine 24-h Infarction model at an cumulative intravenous dose of 0.72 uM/kg; format: functional, Canis lupus familiaris; how it was run: as §4
Canis familiaris [19] = assay: Number of canine in which arrhythmias could not be induced at an cumulative intravenous dose of 0.72 uM/kg; format: functional, Canis lupus familiaris; how it was run: as §1
Canis familiaris [20] = assay: Number of canine in which ventricular fibrillation (VF) was observed in PES-induced arrhythmias at an single intravenous dose of 2.4 uM/kg; format: functional, Canis lupus familiaris, Cardiac ventricle; how it was run: as §1
Canis familiaris [21] = assay: Atrial MAPD90 measured in canine 24-h Infarction model at a single intravenous dose of 2.4 uM/kg; format: functional, Canis lupus familiaris, Cardiac atrium; how it was run: as §2
Canis familiaris [22] = assay: Atrial MAPD90 measured in canine 24-h Infarction model at an cumulative intravenous dose of 0.72 uM/kg; format: functional, Canis lupus familiaris, Cardiac atrium; how it was run: as §2
Canis familiaris [23] = assay: Atrial effective refractory period (AEPR) measured in canine 24-h Infarction model at an cumulative intravenous dose of 0.24 uM/kg; format: functional, Canis lupus familiaris, Cardiac atrium; how it was run: as §2
Canis familiaris [24] = assay: Atrial effective refractory period (AERP) measured in canine just after inducing atrial flutter (AFL) termination by the compound at a dose of 2.4 uM/kg; format: functional, Canis lupus familiaris, Heart
Canis familiaris [25] = assay: Atrial effective refractory period (AEPR) measured in canine 24-h Infarction model at an cumulative intravenous dose of 0.72 uM/kg; format: functional, Canis lupus familiaris, Cardiac atrium; how it was run: as §2

CCN(CCCCCC(C)(C)F)CCC[C@H](O)c1ccc(NS(C)(=O)=O)cc1.O=C(O)/C=C/C(=O)O
No. of canine (Canis familiaris [1]): 1 | BP (Canis familiaris [2]): 112 mmHg | IVR (Canis familiaris [3]): 111 beats min-1 | QT interval (Canis familiaris [4]): 208 ms | QT interval (Canis familiaris [5]): 207 ms | BP (Canis familiaris [6]): 111 mmHg | VERP (Canis familiaris [7]): 180 ms | Ventricular MAPD90 (Canis familiaris [8]): 201 ms | VERP (Canis familiaris [9]): 138 ms | No. of canine (Canis familiaris [10]): 0 | QT interval (Canis familiaris [11]): 204 ms | QT interval (Canis familiaris [12]): 240 ms | No. of canine (Canis familiaris [13]): 8 | HR (Canis familiaris [14]): 127 beats min-1 | IVR (Canis familiaris [15]): 138 beats min-1 | PVCs (Canis familiaris [16]): 53 number min-1 | AERP (Canis familiaris [17]): 194 ms | PVCs (Canis familiaris [18]): 68 number min-1 and 57 number min-1 | No. of canine (Canis familiaris [19]): 9 | No. of canine (Canis familiaris [20]): 0 | Atrial MAPD90 (Canis familiaris [21]): 209 ms | Atrial MAPD90 (Canis familiaris [22]): 146 ms | AERP (Canis familiaris [23]): 149 ms | AERP (Canis familiaris [24]): 166 ms | AERP (Canis familiaris [25]): 166 ms
